Series [1] is described as follows: 1-Octanol-water partition coefficient, log P of the compound at pH 8. Format: physicochemical.
For series [2], the species on record is Ovis aries. Kind of series: Agonist activity at serotonin receptor in sheep umbilical artery assessed increase of mescaline-induced contraction. Format: tissue-based. Put shortly:
(§1)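 Serotonin-receptor agonism measured in an isolated sheep umbilical artery preparation from dose-response curves giving ED50 values. The ratio (mescaline ED50 / compound ED50) is calculated from the data within each experimental series, with mescaline run as a time control. Data are reported over n tissues with the standard error of the geometric mean.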

The species entered for series [3] is Ovis aries. Kind of series: Potency ratio, ratio of mescaline ED50 to compound ED50 for serotonin receptor in sheep umbilical artery assessed increase of mescaline-induced contraction. Type of series: tissue-based. In outline: as §1

For `COc1cc(CCN)cc(OC)c1OCc1ccccc1`, the logD in series [1] stood at 2.4. The ED50 in the series listed under Ovis aries [2] was 4.6 ×10⁻⁷ M. In addition, in the series listed under Ovis aries [3], the Ratio ED50 was found to be 3.04.

Compound `COc1cc(CCN)cc(OC)c1OC` [MESCALINE] had a logD in series [1] of 0.78. In the series listed under Ovis aries [2], this compound came in with an ED50 of 1.4 ×10⁻⁶ M.

In series [1], `CCOc1c(OC)cc(CCN)cc1OC` had a logD of 1.11. The ED50 in the series filed under Ovis aries [2] was 6.8 ×10⁻⁷ M. Also, in the series filed under Ovis aries [3], the Ratio ED50 was 2.06.

In the case of `CCCCOc1c(OC)cc(CCN)cc1OC`, the logD in series [1] turned out to be 2.32. This compound also gave an ED50 in the series listed under Ovis aries [2] of 1.1 ×10⁻⁶ M. Moreover, the Ratio ED50 in the series listed under Ovis aries [3] is 1.27.

In the case of `COc1cc(CCN)cc(OC)c1OC(C)C`, the logD in series [1] came out at 1.52. For the same compound, the ED50 in the series filed under Ovis aries [2] is 5 ×10⁻⁷ M. Besides, the Ratio ED50 in the series filed under Ovis aries [3] turned out to be 2.8.

In the case of `COc1cc(CCN)cc(OC)c1Br`, in series [1], the logD was 2.03. The ED50 in the series filed under Ovis aries [2] is 1.85 ×10⁻⁷ M. In addition, the Ratio ED50 in the series filed under Ovis aries [3] was 7.57.

In the case of `CCCOc1c(OC)cc(CCN)cc1OC`, in series [1], the logD came out at 1.7. This compound registered an ED50 in the series filed under Ovis aries [2] of 3.8 ×10⁻⁷ M. Further, the Ratio ED50 in the series filed under Ovis aries [3] was 3.68.

One may read the logD as the decadic logarithm of the distribution of all forms, ionised or not, between an organic phase and buffer at a given pH.
